How the values were obtained:
Gamma-secretase [1] = test: Modulation of gamma secretase in human H4 cells expressing human wild type APP assessed as inhibition of amyloid beta 42 production after 22 hrs by electrochemiluminescence assay; assay type: cell-based
Procedure, shortened: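 H4 cells overexpressing human APPwt, 10,000/well, were exposed to compound 22 h at 37°C, 5% CO2. Supernatant was diluted with medium on an MSD anti-Aβ42 plate and detected with S-tag 6E10 (1:50, 1 h). Read-out was electrochemiluminescence.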

Cytochrome P450 3A4 = Cytochrome P450 3A4 (Homo sapiens, UniProt P08684); test: Inhibition of CYP3A4 in human liver microsomes using testosterone as substrate in presence of NADPH by LC-MS/MS analysis; assay type: ADME
Procedure, shortened: (§1)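 Human pooled liver microsomes (0.1 mg/ml) at 37°C in 0.1 M Tris with 5 mM MgCl2. Substrates were dextromethorphan 7 µM (2D6), diclofenac 4 µM (2C9), (S)-mephenytoin 30 µM (2C19) and testosterone 60 µM (3A4). Test compound ran at five concentrations. Reactions were started with 1 mM NADPH and stopped by cooling to 8°C plus acetonitrile. Metabolite was read by LC-MS/MS against an isotope internal standard, relative to no-compound control.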

Cytochrome P450 2C19 = Cytochrome P450 2C19 (Homo sapiens, UniProt P33261); test: Inhibition of CYP2C19 in human liver microsomes using (S)-mephenytoin as substrate in presence of NADPH by LC-MS/MS analysis; assay type: ADME; procedure, shortened: as §1
[2] = Drug uptake in Han Wistar rat brain at 10 umol/kg, po administered via gavage measured 3 hrs post dose by LC/MS/MS analysis; assay type: ADME, organism-based; settings: read-out: Drug uptake
Procedure, shortened: (§2)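 Fasted female Han Wistar rats were dosed by oral gavage as a Natrosol suspension. Animals were sacrificed 3 h later and plasma and tissues collected and frozen. Concentrations were measured by LC/MS/MS after acetonitrile precipitation.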

[3] = Apparent permeability from apical to basolateral side in MDCK cells expressing human MDR1 at 1 uM at pH 7.4; assay type: ADME, cell-based, Canis lupus familiaris; settings: dog, MDCK-MDR1, pH 7.4
Procedure, shortened: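 MDCK-MDR1 monolayers; transport measured apical-to-basal and basal-to-apical at pH 7.4, 37°C, starting from 1 µM in the donor compartment; apparent permeability coefficients derived.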

Cytochrome P450 2C8 = biological target: T1, Cytochrome P450 2C8 (Homo sapiens, UniProt P10632); test: Inhibition of CYP2C8 in human liver microsomes in presence of NADPH by LC-MS/MS analysis; assay type: ADME
T1 sequence (P10632 whole entry): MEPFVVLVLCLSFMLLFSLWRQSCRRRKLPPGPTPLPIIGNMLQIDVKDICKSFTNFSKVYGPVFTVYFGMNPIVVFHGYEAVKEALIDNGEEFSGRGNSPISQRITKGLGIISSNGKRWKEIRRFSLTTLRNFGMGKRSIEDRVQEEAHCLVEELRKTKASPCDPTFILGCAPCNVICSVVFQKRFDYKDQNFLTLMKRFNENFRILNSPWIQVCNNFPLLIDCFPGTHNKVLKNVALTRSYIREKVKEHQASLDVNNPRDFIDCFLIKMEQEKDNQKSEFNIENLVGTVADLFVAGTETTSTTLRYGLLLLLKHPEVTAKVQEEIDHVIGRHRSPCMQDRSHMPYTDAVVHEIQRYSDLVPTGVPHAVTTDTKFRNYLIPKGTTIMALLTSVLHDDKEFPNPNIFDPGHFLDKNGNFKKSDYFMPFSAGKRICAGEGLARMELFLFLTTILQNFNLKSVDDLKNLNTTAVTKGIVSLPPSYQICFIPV

Cytochrome P450 2C9 = Cytochrome P450 2C9 (Homo sapiens, UniProt P11712); test: Inhibition of CYP2C9 in human liver microsomes using diclofenac as substrate in presence of NADPH by LC-MS/MS analysis; assay type: ADME; procedure, shortened: as §1
Rattus norvegicus [4] = test: Decrease in total amyloid beta levels in rat brain homogenate at 30 mg/kg, po measured after 3 hrs by electrochemiluminescence assay relative to control; set-up: scale not given: the % may be the effect or the level left; settings: in vivo
[5] = Clearance in Han Wistar rat at 1 umol/kg, iv administered as bolus by LC/MS/MS analysis; assay type: ADME, organism-based; settings: in vivo
Procedure, shortened: (§3)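 Female fed Han Wistar rats received the compound as an i.v. solution. Blood was sampled at several time points and EDTA plasma prepared. Plasma levels were quantified by LC/MS/MS after acetonitrile precipitation, and PK parameters were calculated by non-compartmental analysis.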

[6] = Modulation of gamma secretase in rat E18 cells assessed as inhibition of amyloid beta 42 production after 22 hrs by electrochemiluminescence assay; assay type: cell-based
Rattus norvegicus [7] = test: Decrease in total amyloid beta 42 levels in rat brain homogenate at 30 mg/kg, po measured after 3 hrs by electrochemiluminescence assay relative to control; set-up: scale not given: the % may be the effect or the level left; settings: in vivo
Gamma-secretase [8] = test: Modulation of gamma-secretase in human E6 cells expressing HeLaTetON-NotchdeltaE-NLuc/CLuc-RBP assessed as notch cleavage after 16 hrs by bioluminescence assay; assay type: ADME, cell-based
hERG (KCNH2) [9] = biological target: T2, hERG (KCNH2) (Homo sapiens, UniProt Q12809); test: Inhibition of human ERG at 10 uM by patch clamp assay relative to control
hERG (KCNH2) [10] = biological target: T2, hERG (KCNH2); test: Inhibition of human ERG at 1 uM by patch clamp assay relative to control
[11] = Efflux ratio of apparent permeability from […] in MDCK cells expressing human MDR1 at 1 uM at pH 7.4; assay type: ADME, cell-based, Canis lupus familiaris; settings: dog, pH 7.4, 1 µM
Procedure, shortened: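 MDCK-MDR1 monolayers, pH 7.4, 37°C; transport measured apical-to-basal and basal-to-apical from 1 µM initial donor concentration; apparent permeability coefficients derived for each direction, ratio taken.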

Rattus norvegicus [12] = test: In vivo modulation of gamma secretase in rat brain homogenate assessed as decrease in amyloid beta 42 levels at 30 mg/kg, po measured after 3 hrs by electrochemiluminescence assay relative to control; assay type: functional; set-up: scale not given: the % may be the effect or the level left
Procedure, shortened: (§4)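 Rats dosed orally with compound in 0.5% Natrosol/0.01% Tween 80, then anesthetized (Ketavet, Inactin i.p.) and decapitated 3 h later. Brain slices were homogenized in 20 mM Tris pH 8.5 + 0.2% Triton X-100 (5-fold v/w) and spun 1 h at 210,000 x g, 4°C. Aβ42 in the supernatant was read by MSD electrochemiluminescence with S-tag 4G8 detection.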

[13] = Drug uptake in Han Wistar rat muscle at 10 umol/kg, po administered via gavage measured 3 hrs post dose by LC/MS/MS analysis; assay type: ADME, organism-based, Muscle tissue; settings: read-out: Drug uptake; procedure, shortened: as §2
[14] = Volume of distribution at steady state in Han Wistar rat at 1 umol/kg, iv administered as bolus by LC/MS/MS analysis; assay type: ADME, organism-based; settings: in vivo, read-out: Vdss; procedure, shortened: as §3
[15] = Protein binding in rat plasma at 1 uM after 5 hrs by equilibrium dialysis based LC-MS/MS analysis; assay type: ADME, cell-free; settings: read-out: PPB (converted)
Procedure, shortened: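 Equilibrium dialysis: rat EDTA plasma spiked to 1 µM final, dialysed against PBS with dextran (pH 7.4) across a 5–10 kDa membrane. Run 5 h at 37°C; both sides analyzed by HPLC-MS/MS.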

[16] = Drug uptake in Han Wistar rat plasma at 10 umol/kg, po administered via gavage measured 3 hrs post dose by LC/MS/MS analysis; assay type: ADME, organism-based; procedure, shortened: as §2
Rattus norvegicus [17] = test: In vivo modulation of gamma secretase in rat brain homogenate assessed as decrease in amyloid beta 42 levels at 25 mg/kg, po measured after 3 hrs by electrochemiluminescence assay relative to control; assay type: functional; set-up: scale not given: the % may be the effect or the level left; procedure, shortened: as §4
[18] = Mean residence time in Han Wistar rat at 1 umol/kg, iv administered as bolus by LC/MS/MS analysis; assay type: ADME, organism-based; settings: in vivo; procedure, shortened: as §3
[19] = Ratio of drug uptake in Han Wistar rat muscle to brain at 10 umol/kg, po administered via gavage measured 3 hrs post dose by LC/MS/MS analysis; assay type: ADME, organism-based; settings: in vivo
Procedure, shortened: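 Fasted female Han Wistar rats given 10 µmol/kg orally; sacrificed 3 h post dose, tissues collected and frozen; samples acetonitrile-precipitated, supernatant diluted 1:100 and quantified by LC-ESI-MS/MS; muscle-to-brain concentration ratio.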

[20] = Unbound brain concentration in rat brain at 30 mg/kg, po measured after 3 hrs by LC/MS/MS analysis; assay type: ADME, organism-based; settings: in vivo
Procedure, shortened: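 Unbound brain concentration estimated from unbound plasma exposure 3 h after oral dosing, assuming equal plasma–brain distribution. Plasma sampled after dosing in 0.5% Natrosol/0.01% Tween 80 and quantified by LC/MS/MS.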

Cytochrome P450 2D6 = Cytochrome P450 2D6 (Homo sapiens, UniProt P10635); test: Inhibition of CYP2D6 in human liver microsomes using dextromethorphan as substrate in presence of NADPH by LC-MS/MS analysis; assay type: ADME; procedure, shortened: as §1
[21] = Ratio of drug uptake in Han Wistar rat brain to plasma at 10 umol/kg, po administered via gavage measured 3 hrs post dose by LC/MS/MS analysis; assay type: ADME, organism-based; procedure, shortened: as §2

T2 sequence (Q12809 whole entry): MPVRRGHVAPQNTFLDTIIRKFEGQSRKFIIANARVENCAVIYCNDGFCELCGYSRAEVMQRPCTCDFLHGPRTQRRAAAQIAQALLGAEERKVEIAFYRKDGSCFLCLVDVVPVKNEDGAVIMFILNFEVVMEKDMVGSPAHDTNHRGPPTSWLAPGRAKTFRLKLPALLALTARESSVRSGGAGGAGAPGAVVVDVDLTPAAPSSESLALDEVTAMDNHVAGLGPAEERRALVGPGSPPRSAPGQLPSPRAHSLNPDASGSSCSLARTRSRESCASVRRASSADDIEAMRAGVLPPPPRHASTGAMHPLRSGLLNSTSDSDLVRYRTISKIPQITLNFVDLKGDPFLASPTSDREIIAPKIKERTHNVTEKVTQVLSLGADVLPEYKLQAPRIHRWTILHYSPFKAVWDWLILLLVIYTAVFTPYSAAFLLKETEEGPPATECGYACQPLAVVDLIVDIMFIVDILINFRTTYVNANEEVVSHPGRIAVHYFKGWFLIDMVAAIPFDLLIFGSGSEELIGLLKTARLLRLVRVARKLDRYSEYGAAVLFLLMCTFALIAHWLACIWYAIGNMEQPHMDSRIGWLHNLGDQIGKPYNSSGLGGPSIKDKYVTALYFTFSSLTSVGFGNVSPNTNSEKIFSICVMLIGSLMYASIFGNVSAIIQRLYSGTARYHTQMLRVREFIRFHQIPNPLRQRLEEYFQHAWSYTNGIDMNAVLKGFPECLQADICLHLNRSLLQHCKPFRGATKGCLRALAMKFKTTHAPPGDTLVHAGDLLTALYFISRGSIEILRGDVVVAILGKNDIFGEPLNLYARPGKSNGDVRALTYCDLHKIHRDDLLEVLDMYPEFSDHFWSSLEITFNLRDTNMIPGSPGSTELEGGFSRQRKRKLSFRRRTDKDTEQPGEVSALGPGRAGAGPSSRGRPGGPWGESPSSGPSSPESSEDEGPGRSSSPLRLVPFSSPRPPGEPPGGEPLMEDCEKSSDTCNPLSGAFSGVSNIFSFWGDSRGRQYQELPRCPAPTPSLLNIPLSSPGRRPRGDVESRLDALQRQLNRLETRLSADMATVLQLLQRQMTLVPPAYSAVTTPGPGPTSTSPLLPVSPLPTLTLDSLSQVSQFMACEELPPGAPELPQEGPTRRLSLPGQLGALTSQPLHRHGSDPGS
Chain of Cytochrome P450 2C9 (P11712 whole entry): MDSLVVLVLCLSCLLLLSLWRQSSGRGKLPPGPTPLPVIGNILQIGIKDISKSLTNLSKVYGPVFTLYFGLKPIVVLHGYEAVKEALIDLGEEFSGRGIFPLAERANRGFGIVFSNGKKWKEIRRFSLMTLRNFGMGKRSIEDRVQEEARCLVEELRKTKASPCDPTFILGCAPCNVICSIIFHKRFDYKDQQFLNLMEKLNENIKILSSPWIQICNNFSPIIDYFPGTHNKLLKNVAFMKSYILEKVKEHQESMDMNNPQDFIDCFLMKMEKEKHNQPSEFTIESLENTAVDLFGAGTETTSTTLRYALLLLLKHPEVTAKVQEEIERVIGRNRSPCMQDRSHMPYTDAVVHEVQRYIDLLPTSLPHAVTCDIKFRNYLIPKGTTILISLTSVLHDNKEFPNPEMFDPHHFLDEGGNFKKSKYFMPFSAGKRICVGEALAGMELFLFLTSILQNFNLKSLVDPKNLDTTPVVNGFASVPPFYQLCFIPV
Chain of Cytochrome P450 2D6 (P10635 whole entry): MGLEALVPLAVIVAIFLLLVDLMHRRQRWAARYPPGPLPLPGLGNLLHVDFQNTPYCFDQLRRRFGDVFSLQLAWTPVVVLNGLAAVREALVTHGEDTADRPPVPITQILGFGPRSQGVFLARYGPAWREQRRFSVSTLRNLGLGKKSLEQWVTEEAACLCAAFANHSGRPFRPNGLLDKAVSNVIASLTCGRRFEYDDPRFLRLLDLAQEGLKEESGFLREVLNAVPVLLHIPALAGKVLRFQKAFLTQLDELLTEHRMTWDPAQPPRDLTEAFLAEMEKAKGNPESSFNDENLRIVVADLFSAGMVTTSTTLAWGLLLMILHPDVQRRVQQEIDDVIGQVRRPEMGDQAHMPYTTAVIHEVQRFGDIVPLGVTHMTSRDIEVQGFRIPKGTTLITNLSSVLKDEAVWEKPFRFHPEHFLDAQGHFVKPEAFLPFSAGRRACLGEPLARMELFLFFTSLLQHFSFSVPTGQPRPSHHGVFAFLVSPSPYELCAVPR
Chain of Cytochrome P450 3A4 (P08684 whole entry): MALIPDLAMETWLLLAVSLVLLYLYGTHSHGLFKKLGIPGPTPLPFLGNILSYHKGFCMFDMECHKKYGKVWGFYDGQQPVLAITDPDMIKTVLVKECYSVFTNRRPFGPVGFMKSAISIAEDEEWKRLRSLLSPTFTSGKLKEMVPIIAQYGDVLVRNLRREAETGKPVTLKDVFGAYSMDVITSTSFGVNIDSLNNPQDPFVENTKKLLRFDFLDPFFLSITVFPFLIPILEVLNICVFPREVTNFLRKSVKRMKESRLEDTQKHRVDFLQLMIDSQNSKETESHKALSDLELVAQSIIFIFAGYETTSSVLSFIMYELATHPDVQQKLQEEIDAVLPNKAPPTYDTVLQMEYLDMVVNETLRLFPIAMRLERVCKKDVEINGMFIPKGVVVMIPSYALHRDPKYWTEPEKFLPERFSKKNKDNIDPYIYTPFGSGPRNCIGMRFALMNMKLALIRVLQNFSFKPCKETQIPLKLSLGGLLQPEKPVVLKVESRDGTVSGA
Chain of Cytochrome P450 2C19 (P33261 whole entry): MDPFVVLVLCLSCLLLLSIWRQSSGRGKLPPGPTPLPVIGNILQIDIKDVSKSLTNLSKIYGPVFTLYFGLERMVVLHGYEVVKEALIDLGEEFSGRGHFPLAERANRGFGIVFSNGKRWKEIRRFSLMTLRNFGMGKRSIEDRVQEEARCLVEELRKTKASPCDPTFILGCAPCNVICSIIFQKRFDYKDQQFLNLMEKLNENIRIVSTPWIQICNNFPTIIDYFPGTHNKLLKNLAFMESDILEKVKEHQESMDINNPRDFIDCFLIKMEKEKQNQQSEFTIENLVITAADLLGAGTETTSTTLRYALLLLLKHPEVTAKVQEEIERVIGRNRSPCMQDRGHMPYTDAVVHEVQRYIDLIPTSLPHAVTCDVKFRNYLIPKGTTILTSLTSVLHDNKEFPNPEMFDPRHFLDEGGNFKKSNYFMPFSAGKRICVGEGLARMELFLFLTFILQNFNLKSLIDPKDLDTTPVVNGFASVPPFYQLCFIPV

CCn1nc(Cl)c2c1CCC(Nc1nc3c(-c4ccc(F)cc4C)cccn3n1)C2 (centres undefined)
IC50 (Gamma-secretase [1]): 750 nM

CCn1ncc2c1CC[C@@H](Nc1nc3c(-c4ccc(F)cc4C)cccn3n1)C2
IC50 (Cytochrome P450 3A4): > 50000 nM
IC50 (Cytochrome P450 2C19): 36000 nM
concentration at 3 h [2]: 2990 nM
Papp A→B at 1 µM [3]: 78 ×10⁻⁶ cm/s
IC50 (Cytochrome P450 2C8): 9500 nM
IC50 (Cytochrome P450 2C9): 25000 nM
Activity (Rattus norvegicus [4]): 5%
clearance [5]: 40 mL/min/kg
IC50 [6]: 40 nM
Activity (Rattus norvegicus [7]): 3%
IC50 (Gamma-secretase [8]): > 30000 nM
inhibition at 10 µM (hERG (KCNH2) [9]): 39%
inhibition at 1 µM (hERG (KCNH2) [10]): 8%
Ratio [11]: 0.7
Activity (Rattus norvegicus [12]): 47%
concentration at 3 h [13]: 2600 nM
Vd [14]: 1.5 L/kg
fraction unbound at 5 h, 1 µM [15]: 0.012
concentration at 3 h [16]: 2680 nM
Activity (Rattus norvegicus [17]): 53%
MRT [18]: 36 min
Ratio [19]: 0.9
Cp(f) [20]: 30 nM
IC50 (Cytochrome P450 2D6): > 50000 nM
IC50 (Gamma-secretase [1]): 40 nM
Kp at 3 h [21]: 1.1

CCn1nnc2c1CCC(Nc1nc3c(-c4ccc(F)cc4C)cccn3n1)C2 (centres undefined)
IC50 (Gamma-secretase [1]): 2200 nM

CCn1ncc2c1CCC(Nc1nc3c(-c4cccc(Cl)c4)cccn3n1)C2 (centres undefined)
IC50 (Gamma-secretase [1]): 40 nM

CCn1ncc2c1CCC(Nc1nc3c(-c4ccc(OC)nc4)cccn3n1)C2 (centres undefined)
IC50 (Gamma-secretase [1]): 90 nM

CCn1ncc2c1CCC(Nc1nc3c(-c4ccc(F)cc4C)cccn3n1)C2 (centres undefined)
IC50 (Gamma-secretase [1]): 70 nM

CCc1nn(C)c2c1CCC(Nc1nc3c(-c4ccc(F)cc4C)cccn3n1)C2 (centres undefined)
IC50 (Gamma-secretase [1]): 3130 nM

Cc1cc(F)ccc1-c1cccn2nc(NC3CCc4[nH]ncc4C3)nc12 (centres undefined)
IC50 (Gamma-secretase [1]): 4570 nM

CCn1ncc2c1CCC(Nc1nc3c(-c4cccnc4)cccn3n1)C2 (centres undefined)
IC50 (Gamma-secretase [1]): 350 nM

CCn1ncc2c1CCC(Nc1nc3c(-c4ccc(Cl)cc4)cccn3n1)C2 (centres undefined)
IC50 (Gamma-secretase [1]): 60 nM

CCn1ncc2c1CCC(Nc1nc3c(-c4cnccc4OC)cccn3n1)C2 (centres undefined)
IC50 (Gamma-secretase [1]): 120 nM

CCCCn1ncc2c1CCC(Nc1nc3c(-c4ccc(F)cc4C)cccn3n1)C2 (centres undefined)
IC50 (Gamma-secretase [1]): 2770 nM

CCn1ncc2c1CC[C@H](Nc1nc3c(-c4ccc(F)c(Cl)c4)cccn3n1)C2
IC50 (Gamma-secretase [1]): 194 nM

Cc1cc(F)ccc1-c1cccn2nc(NC3CCc4c(cnn4C)C3)nc12 (centres undefined)
IC50 (Gamma-secretase [1]): 380 nM

Cc1cc(F)ccc1-c1cccn2nc(NC3CCc4cnn(C)c4C3)nc12 (centres undefined)
IC50 (Gamma-secretase [1]): > 30000 nM

CCn1ncc2c1CCC(Nc1nc3c(-c4cccnc4C)cccn3n1)C2 (centres undefined)
IC50 (Gamma-secretase [1]): 680 nM

CCn1ncc2c1CCC(Nc1nc3c(-c4cc(F)c(F)c(F)c4)cccn3n1)C2 (centres undefined)
IC50 (Gamma-secretase [1]): 30 nM

CCn1ncc2c1CCC(Nc1nc3c(-c4ccc(N(C)C)nc4)cccn3n1)C2 (centres undefined)
IC50 (Gamma-secretase [1]): 50 nM

Cc1cc(F)ccc1-c1cccn2nc(NC3CCc4c(cnn4C(C)C)C3)nc12 (centres undefined)
IC50 (Gamma-secretase [1]): 430 nM
